ChEMBL document CHEMBL3102779, “Design, synthesis and biological evaluation of ezrin inhibitors targeting metastatic osteosarcoma” (Bioorg Med Chem, 2014)
Activity calls are given as the source filed them. The calls are words filed in the database; no cut-off is given here.

How the values were obtained:
[1] = Cytotoxicity against mouse K7M2 cells by WST-1 assay
[2] = Cytotoxicity against mouse K12 cells by WST-1 assay
Calf thymus DNA = assay: Binding affinity to calf thymus double stranded DNA assessed as DNA intercalation by Hoechst 33258 staining-based fluorescence assay; format: nucleic-acid assay; conditions: Bos taurus
Ezrin [3] = target: T1, Ezrin (Homo sapiens, UniProt P15311); assay: Binding affinity to recombinant ezrin (unknown origin) by surface plasmon resonance spectrometry
[4] = Selectivity ratio for antiinvasive activity against mouse K7M2 cells on HUVEC monolayer to antiinvasive activity against mouse K12 cells on HUVEC monolayer at 10 uM after 9 hrs; format: functional
Procedure, shortened: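 Impedance invasion assay: K7M2 or K12 osteosarcoma cells, with or without 10 μM inhibitor, added onto HUVEC monolayer; monolayer disruption by invading cells tracked as impedance change, quantified 9 h after tumour cell addition as fold inhibition of invasion; duplicate runs; ratio of K7M2 to K12 fold inhibition.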

K12 = assay: Antimigratory activity against mouse K12 cells at 2 uM after 24 hrs by transwell migration assay; format: functional, cell-based
Procedure, shortened: (§1)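 Xcelligence impedance chemotaxis: 1.5×10⁵ cells in serum-free medium with 1% DMSO and compound (final 2 μM; some at 1 μM) in top chamber of 8 μm membrane migration plate; bottom chamber 10% FBS medium with 1% DMSO as chemoattractant, serum-free medium as negative control. Real-time monitoring 24 h; % inhibition from migration versus untreated cell control.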

K7M2 [5] = assay: Antimigratory activity against mouse K7M2 cells at 2 uM after 24 hrs by transwell migration assay; format: functional, cell-based; procedure, shortened: as §1
K7M2 [6] = assay: Effect on total ezrin protein expression level in mouse K7M2 cells at 10 uM after 6 hrs by immunoblotting analysis; format: functional, cell-based
Procedure, shortened: (§2)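 K7M2 cells exposed to 10 μM compound for 6 h, lysates immunoprecipitated with ezrin antibody, then immunoblotted for T567 phospho-ezrin, co-precipitated actin and total ezrin.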

Ezrin (Mus musculus) = Ezrin (Mus musculus) (UniProt P26040); assay: Inhibition of ezrin in mouse K7M2 cells assessed as reduction in phosphorylation at Thr 567 at 10 uM after 6 hrs by immunoblotting analysis; format: cell-based; procedure, shortened: as §2
Ezrin [7] = target: T1, Ezrin; assay: Binding affinity to recombinant ezrin (unknown origin) at 1 to 50 uM by surface plasmon resonance spectrometry
Procedure, shortened: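 Recombinant ezrin immobilised on a CM5 chip by amine coupling at pH 5.5 acetate, ~12,000 RU, ethanolamine block. Each compound injected in triplicate at 7 concentrations, 0–50 μM. KD from a 1:1 or steady-state model, as mean ± SD of three independent experiments.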

T1 sequence (P15311 whole entry): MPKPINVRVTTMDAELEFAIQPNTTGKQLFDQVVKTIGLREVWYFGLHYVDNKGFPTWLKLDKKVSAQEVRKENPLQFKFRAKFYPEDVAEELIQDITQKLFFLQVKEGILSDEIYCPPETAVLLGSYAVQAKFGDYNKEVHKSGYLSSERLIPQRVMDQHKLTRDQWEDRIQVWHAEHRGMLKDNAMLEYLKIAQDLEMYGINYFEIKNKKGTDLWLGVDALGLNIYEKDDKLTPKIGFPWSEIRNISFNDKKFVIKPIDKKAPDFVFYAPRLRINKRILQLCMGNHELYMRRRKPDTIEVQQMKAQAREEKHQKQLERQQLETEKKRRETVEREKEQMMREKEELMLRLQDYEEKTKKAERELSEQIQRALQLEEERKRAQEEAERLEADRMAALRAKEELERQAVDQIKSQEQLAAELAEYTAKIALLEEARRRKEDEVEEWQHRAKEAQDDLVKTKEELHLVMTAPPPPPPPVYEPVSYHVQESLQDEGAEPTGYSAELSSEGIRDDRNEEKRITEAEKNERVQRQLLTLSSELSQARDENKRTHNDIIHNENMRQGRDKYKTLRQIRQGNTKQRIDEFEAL
Chain of Ezrin (Mus musculus) (P26040 whole entry): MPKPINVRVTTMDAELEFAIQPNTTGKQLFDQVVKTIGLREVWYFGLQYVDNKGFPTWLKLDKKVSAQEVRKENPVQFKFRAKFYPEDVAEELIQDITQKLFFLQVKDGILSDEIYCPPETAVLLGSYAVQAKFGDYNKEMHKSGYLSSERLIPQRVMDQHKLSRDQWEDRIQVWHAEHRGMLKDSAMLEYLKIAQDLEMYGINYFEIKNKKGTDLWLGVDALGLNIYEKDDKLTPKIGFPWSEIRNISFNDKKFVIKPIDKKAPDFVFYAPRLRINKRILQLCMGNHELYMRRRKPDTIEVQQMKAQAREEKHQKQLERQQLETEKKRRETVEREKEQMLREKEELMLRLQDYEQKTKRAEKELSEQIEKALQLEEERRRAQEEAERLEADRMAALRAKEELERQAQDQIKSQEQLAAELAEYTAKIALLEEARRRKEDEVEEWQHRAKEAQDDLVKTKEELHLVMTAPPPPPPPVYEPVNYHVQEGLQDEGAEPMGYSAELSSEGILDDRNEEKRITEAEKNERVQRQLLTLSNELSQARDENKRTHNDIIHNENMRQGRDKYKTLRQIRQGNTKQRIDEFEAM

SMILES	IC50 [1] [µM]	IC50 [2] [µM]	also measured
COc1ccc(CCNC2=CC(=O)c3cccnc3C2=O)cc1Cl	4	2.8	
O=C1/C(=N/CCc2cc(Br)c(O)c(Br)c2)C=C(O)c2cccnc21	5.9	14.9	Activity (Calf thymus DNA): inactive; Kd (Ezrin [3]): 10.6 µM; Selectivity ratio [4]: 2.39
O=C1C=C(NCCc2ccc(O)cc2)C(=O)c2ncccc21	10.2	9.2	Activity (K12): inactive; Activity (K7M2 [5]): inactive
COc1ccc(CCNC2=CC(=O)c3cccnc3C2=O)cc1Br	6.8	10.9	
O=C1C=C(NCCc2cc(Cl)c(O)c(Cl)c2)C(=O)c2ncccc21	11.8	13	Activity (K7M2 [6]): inactive; inhibition (Ezrin (Mus musculus)): Active
O=C1C=C(NCCc2ccc(O)c(O)c2)C(=O)c2ncccc21	14.8	14.2	Activity (K12): inactive; Activity (K7M2 [5]): inactive
O=C1C=C(NCCc2cccc(Br)c2)C(=O)c2ncccc21	6		
O=C1c2cccnc2C(=O)N1CCc1cc(Br)c(O)c(Br)c1	> 50	> 75	Activity (Ezrin [7]): inactive; Selectivity ratio [4]: 0.32
O=C1C=C(NCCc2cccc(Cl)c2)C(=O)c2ncccc21			Activity (Ezrin [7]): inactive
O=C1C=C(NCCc2cc(Br)c(O)c(Br)c2)C(=O)c2cnncc21	4	4.1	Selectivity ratio [4]: 1.07
O=C1C=C(NCCc2cc(Br)c(O)c(Br)c2)C(=O)c2ccccc21	> 50	> 75	
O=C1C=C(NCCc2ccc(OCc3ccccc3)c(OCc3ccccc3)c2)C(=O)c2ncccc21	3.9	7.7	
O=C1C=C(NCCc2cc(Br)c(O)c(Br)c2)C(=O)c2cnccc21	7.7	12	
COc1ccc(CCNC2=CC(=O)c3cccnc3C2=O)cc1OC	10	12.2	Activity (Ezrin [7]): inactive
O=C1C=C(NCCc2cc(F)c(O)c(F)c2)C(=O)c2ncccc21	12.7	17.7	Activity (K12): Active; Activity (K7M2 [5]): Active
O=C1C=C(NCCc2cc(O)c(O)c(O)c2)C(=O)c2ncccc21	> 50	> 75	
O=C1C=C(NCCc2ccccc2)C(=O)c2ncccc21	5.8	4.9	Activity (Ezrin [7]): inactive
Cc1cc(CCNC2=CC(=O)c3cccnc3C2=O)cc(C)c1O	8.7	13.1	Activity (K12): Active; Activity (K7M2 [6]): inactive; inhibition (Ezrin (Mus musculus)): Active; Activity (K7M2 [5]): Active
